# Measured values taken from ChEMBL document CHEMBL1138351, “Small, potent, and selective diaryl phosphonate inhibitors for urokinase-type plasminogen activator with in vivo antimetastatic properties” (J Med Chem, 2007).
# Columns and labels:
# Rattus norvegicus [1] = assay: Toxicity in Brown Norwegian rat bearing BN472 tumor assessed as decrease in liver weight at 0.1 mg/kg, ip administered once daily after 4 days of tumor transplantation for 17 to 18 days relative to control; format: organism-based; parameters: dose 0.1 mg/kg, route intraperitoneal; scale not given: the % may be the effect or the level left; conditions: in vivo
# Summary of the method: (§1)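 Orthotopic BN472 breast tumour model in rats. Daily i.p. dosing at 0.1 or 1 mg/kg started on day 4 and ran 17–18 days, with vehicle-only i.p. controls. Side effects were assessed from body weight and the weights of several organs, compared with controls.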
# [2] = Apparent solubility in phosphate buffered saline at pH 7.4 after 2 hrs; format: ADME
# Summary of the method: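 Compounds were serially diluted from 10 mM DMSO stock into PBS pH 7.4 (2% DMSO final), giving 1–200 µM final at eight concentrations, in duplicate. Incubation was 2 h at 37 °C. Solubility was taken as the onset of increased absorbance at 620 nm.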
# [3] = Antitumor activity against Brown Norwegian rat bearing BN472 tumor assessed as reduction of tumor size at 1 mg/kg, ip administered once daily after 4 days of tumor transplantation for 17 to 18 days relative to control; format: functional; parameters: scale not given: the % may be the effect or the level left; conditions: route intraperitoneal
# Summary of the method: (§2)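 Rats bearing orthotopic BN472 breast tumours (grown three days) were dosed i.p. daily from day 4 for 17–18 days at 0.1 or 1 mg/kg. Vehicle-only i.p. controls were included. Tumour size and tumour weight were measured at the end of the treatment period and compared with controls.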
# [4] = biological target: Urokinase-type plasminogen activator (Homo sapiens, UniProt P00749)
# [5] = Antimetastatic activity against Brown Norwegian rat bearing BN472 tumor assessed as reduction of interpectoral lymph node weight at 1 mg/kg, ip administered once daily after 4 days of tumor transplantation for 17 to 18 days relative to control; format: functional; parameters: scale not given: the % may be the effect or the level left; conditions: route intraperitoneal
# Rattus norvegicus [6] = assay: Toxicity in Brown Norwegian rat bearing BN472 tumor assessed as decrease in adrenal weight at 0.1 mg/kg, ip administered once daily after 4 days of tumor transplantation for 17 to 18 days relative to control; format: organism-based; parameters: dose 0.1 mg/kg, route intraperitoneal; scale not given: the % may be the effect or the level left; conditions: in vivo; summary of the method: as §1
# [7] = Antimetastatic activity against Brown Norwegian rat bearing BN472 tumor assessed as decrease in number of lung foci at 0.1 mg/kg, ip administered once daily after 4 days of tumor transplantation for 17 to 18 days relative to control; format: functional; parameters: scale not given: the % may be the effect or the level left; conditions: route intraperitoneal
# Summary of the method: (§3)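 BN472 breast tumours implanted orthotopically in rats and left to grow three days. From day 4, compounds were given i.p. daily for 17–18 days at 0.1 or 1 mg/kg. Controls received vehicle i.p. only. Lung foci were counted and axillary lymph nodes weighed at the end of treatment. Groups were compared with control at an unadjusted significance level of P 0.05.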
# Rattus norvegicus [8] = assay: Toxicity in Brown Norwegian rat bearing BN472 tumor assessed as increase in kidney weight at 1 mg/kg, ip administered once daily after 4 days of tumor transplantation for 17 to 18 days relative to control; format: organism-based; parameters: dose 1 mg/kg, route intraperitoneal; conditions: in vivo; summary of the method: as §1
# Rattus norvegicus [9] = assay: Toxicity in Brown Norwegian rat bearing BN472 tumor assessed as increase in uterus weight at 1 mg/kg, ip administered once daily after 4 days of tumor transplantation for 17 to 18 days relative to control; format: organism-based; parameters: dose 1 mg/kg, route intraperitoneal; conditions: in vivo; summary of the method: as §1
# [10] = biological target: Urokinase-type plasminogen activator (Mus musculus, UniProt P06869); assay: Inhibition of mouse uPA
# Plasminogen [11] = biological target: Plasminogen (Homo sapiens, UniProt P00747); assay: Inhibition of human plasmin
# Summary of the method: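 Plasmin from human plasma at about 5 mU was preincubated with inhibitor (0–250 µM final) for 15 min at 37 °C. Substrate was S-2366 at 580 µM in Tris pH 7.4. Initial rate was read at 405 nm, in duplicate. IC50 came from a four-parameter logistic fit.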
# Coagulation factor X = Coagulation factor X (Homo sapiens, UniProt P00742); assay: Inhibition of factor 10a
# Summary of the method: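 Human factor Xa (FX activated with Russell's viper venom) at about 5 mU was preincubated with inhibitor (0–250 µM final) for 15 min at 37 °C. […] IC50 came from a four-parameter logistic fit.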
# Prothrombin [12] = biological target: Prothrombin (Homo sapiens, UniProt P00734); assay: Inhibition of human thrombin
# Summary of the method: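 Human plasma thrombin was assayed at 37 °C in Tris pH 8.3. […] Initial rate was read at 405 nm, in duplicate. IC50 was obtained from a four-parameter logistic fit.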
# Rattus norvegicus [13] = assay: Toxicity in Brown Norwegian rat bearing BN472 tumor assessed as increase in lung weight at 0.1 mg/kg, ip administered once daily after 4 days of tumor transplantation for 17 to 18 days relative to control; format: organism-based; parameters: dose 0.1 mg/kg, route intraperitoneal; conditions: in vivo; summary of the method: as §1
# [14] = Distribution coefficient, log D in octanol and phosphate buffer saline at pH 7.4; format: physicochemical; conditions: octanol/phosphate buffered saline
# Summary of the method: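 A 10 mM DMSO stock was added to a 1:1 octanol/PBS pH 7.4 mixture. Measured in duplicate.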
# Plasminogen [15] = biological target: Plasminogen (Mus musculus, UniProt P20918); assay: Inhibition of mouse plasmin
# [16] = Antitumor activity against Brown Norwegian rat bearing BN472 tumor assessed as reduction of tumor weight at 1 mg/kg, ip administered once daily after 4 days of tumor transplantation for 17 to 18 days relative to control; format: functional; parameters: scale not given: the % may be the effect or the level left; conditions: route intraperitoneal; summary of the method: as §2
# [17] = Stability in human plasma after 3 hrs; format: ADME, cell-free; conditions: read-out: Stability
# Summary of the method: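 Compound was added from 10 mM DMSO stock to human plasma at 200 µM final and shaken at 37 °C for up to 24 h. Aliquots were quenched in methanol and centrifuged. The supernatant was diluted with internal standard and analysed by LC/MS/MS in triplicate. Result is given as % parent compound remaining.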
# [18] = Antimetastatic activity against Brown Norwegian rat bearing BN472 tumor assessed as reduction of axillary lymph node weight at 1 mg/kg, ip administered once daily after 4 days of tumor transplantation for 17 to 18 days relative to control; format: functional; parameters: scale not given: the % may be the effect or the level left; conditions: route intraperitoneal; summary of the method: as §3
# [19] = Antimetastatic activity against Brown Norwegian rat bearing BN472 tumor assessed as decrease in number of lung foci at 1 mg/kg, ip administered once daily after 4 days of tumor transplantation for 17 to 18 days relative to control; format: functional; parameters: scale not given: the % may be the effect or the level left; conditions: route intraperitoneal; summary of the method: as §3
# [20] = Chemical stability assessed as half life of hydrolysis at pH 8.8; format: physicochemical; conditions: buffer
# Rattus norvegicus [21] = assay: Toxicity in Brown Norwegian rat bearing BN472 tumor assessed as decrease in spleen weight at 1 mg/kg, ip administered once daily after 4 days of tumor transplantation for 17 to 18 days relative to control; format: organism-based; parameters: dose 1 mg/kg, route intraperitoneal; scale not given: the % may be the effect or the level left; conditions: in vivo; summary of the method: as §1
# Plasminogen [22] = biological target: Plasminogen (Rattus norvegicus, UniProt Q01177); assay: Inhibition of rat plasmin
# [23] = biological target: Tissue-type plasminogen activator (Homo sapiens, UniProt P00750); assay: Inhibition of human recombinant tPA
# [24] = Chemical stability assessed as half life of hydrolysis at pH 4; format: physicochemical; conditions: buffer
# Rattus norvegicus [25] = assay: Toxicity in Brown Norwegian rat bearing BN472 tumor assessed as increase in spleen weight at 0.1 mg/kg, ip administered once daily after 4 days of tumor transplantation for 17 to 18 days relative to control; format: organism-based; parameters: dose 0.1 mg/kg, route intraperitoneal; conditions: in vivo; summary of the method: as §1
# Prothrombin [26] = biological target: Prothrombin (Rattus norvegicus, UniProt P18292); assay: Inhibition of rat thrombin
# [27] = Chemical stability assessed as half life of hydrolysis at pH 1; format: physicochemical; conditions: buffer
# Rattus norvegicus [28] = assay: Toxicity in Brown Norwegian rat bearing BN472 tumor assessed as decrease in liver weight at 1 mg/kg, ip administered once daily after 4 days of tumor transplantation for 17 to 18 days relative to control; format: organism-based; parameters: dose 1 mg/kg, route intraperitoneal; scale not given: the % may be the effect or the level left; conditions: in vivo; summary of the method: as §1
# [29] = Chemical stability assessed as half life of hydrolysis at pH 7.4; format: physicochemical; conditions: buffer
# [30] = biological target: Urokinase-type plasminogen activator (Rattus norvegicus, UniProt P29598); assay: Inhibition of rat uPA
# Sequence of Urokinase-type plasminogen activator (Rattus norvegicus, UniProt P29598) (P29598 20-177 limits assumed): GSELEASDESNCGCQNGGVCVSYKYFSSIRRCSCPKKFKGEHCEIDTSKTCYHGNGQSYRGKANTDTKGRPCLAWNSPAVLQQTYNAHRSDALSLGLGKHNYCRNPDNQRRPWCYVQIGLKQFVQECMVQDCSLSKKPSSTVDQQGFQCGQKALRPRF
# Sequence of Urokinase-type plasminogen activator (Rattus norvegicus, UniProt P29598) (P29598 179-432 limits assumed): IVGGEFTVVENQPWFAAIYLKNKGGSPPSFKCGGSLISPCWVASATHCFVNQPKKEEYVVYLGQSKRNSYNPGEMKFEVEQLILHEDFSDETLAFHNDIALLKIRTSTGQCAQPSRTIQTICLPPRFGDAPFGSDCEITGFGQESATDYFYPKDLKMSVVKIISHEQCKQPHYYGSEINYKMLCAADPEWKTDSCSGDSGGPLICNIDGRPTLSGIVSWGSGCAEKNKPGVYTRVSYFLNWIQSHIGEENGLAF
# Sequence of Plasminogen (Rattus norvegicus, UniProt Q01177) (Q01177 97-581 limits assumed): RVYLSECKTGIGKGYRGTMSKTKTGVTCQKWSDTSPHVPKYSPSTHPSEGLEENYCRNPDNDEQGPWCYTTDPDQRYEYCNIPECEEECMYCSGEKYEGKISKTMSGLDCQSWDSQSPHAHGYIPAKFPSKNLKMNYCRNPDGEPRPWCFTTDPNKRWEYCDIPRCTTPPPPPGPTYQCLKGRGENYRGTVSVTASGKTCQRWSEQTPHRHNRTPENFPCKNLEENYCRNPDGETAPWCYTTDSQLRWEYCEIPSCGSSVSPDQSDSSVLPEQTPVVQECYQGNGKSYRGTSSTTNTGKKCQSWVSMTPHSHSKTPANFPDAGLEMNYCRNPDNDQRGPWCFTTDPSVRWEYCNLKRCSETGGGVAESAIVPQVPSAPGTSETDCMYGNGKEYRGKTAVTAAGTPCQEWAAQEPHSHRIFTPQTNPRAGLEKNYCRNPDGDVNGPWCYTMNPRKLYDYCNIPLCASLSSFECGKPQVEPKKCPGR
# Sequence of Plasminogen (Rattus norvegicus, UniProt Q01177) (Q01177 582-812 limits assumed): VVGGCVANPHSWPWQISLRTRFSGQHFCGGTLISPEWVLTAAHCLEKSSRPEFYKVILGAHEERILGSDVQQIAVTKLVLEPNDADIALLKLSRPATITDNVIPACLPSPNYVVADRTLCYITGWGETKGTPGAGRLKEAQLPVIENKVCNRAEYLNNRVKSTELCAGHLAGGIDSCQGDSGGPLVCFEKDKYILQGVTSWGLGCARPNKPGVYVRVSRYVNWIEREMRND
# Sequence of Coagulation factor X (P00742 41-179 limits assumed): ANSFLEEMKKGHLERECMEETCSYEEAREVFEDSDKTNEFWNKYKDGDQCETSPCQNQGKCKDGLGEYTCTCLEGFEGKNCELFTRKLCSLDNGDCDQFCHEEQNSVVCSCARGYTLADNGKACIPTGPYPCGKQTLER
# Sequence of Coagulation factor X (P00742 235-488 limits assumed): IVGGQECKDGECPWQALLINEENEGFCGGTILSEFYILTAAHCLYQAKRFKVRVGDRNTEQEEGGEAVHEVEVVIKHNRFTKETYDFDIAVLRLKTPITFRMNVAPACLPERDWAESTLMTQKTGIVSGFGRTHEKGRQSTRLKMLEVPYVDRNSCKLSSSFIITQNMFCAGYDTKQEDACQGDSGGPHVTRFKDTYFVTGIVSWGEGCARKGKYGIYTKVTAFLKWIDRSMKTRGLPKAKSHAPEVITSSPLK
# Sequence of Plasminogen (Mus musculus, UniProt P20918) (P20918 98-581 limits assumed): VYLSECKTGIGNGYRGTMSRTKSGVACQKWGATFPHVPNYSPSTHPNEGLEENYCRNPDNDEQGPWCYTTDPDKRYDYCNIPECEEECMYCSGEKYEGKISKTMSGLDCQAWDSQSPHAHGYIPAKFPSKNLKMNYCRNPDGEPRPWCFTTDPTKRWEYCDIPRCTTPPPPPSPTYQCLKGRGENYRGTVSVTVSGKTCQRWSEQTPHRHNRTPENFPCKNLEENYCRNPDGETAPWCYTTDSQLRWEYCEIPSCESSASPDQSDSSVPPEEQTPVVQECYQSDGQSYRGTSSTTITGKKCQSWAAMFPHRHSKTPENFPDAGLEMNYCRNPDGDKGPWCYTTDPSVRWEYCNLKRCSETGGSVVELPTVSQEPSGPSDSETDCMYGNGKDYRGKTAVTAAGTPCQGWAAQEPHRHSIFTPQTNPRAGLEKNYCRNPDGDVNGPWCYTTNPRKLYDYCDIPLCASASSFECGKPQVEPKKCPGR
# Sequence of Plasminogen (Mus musculus, UniProt P20918) (P20918 582-812 limits assumed): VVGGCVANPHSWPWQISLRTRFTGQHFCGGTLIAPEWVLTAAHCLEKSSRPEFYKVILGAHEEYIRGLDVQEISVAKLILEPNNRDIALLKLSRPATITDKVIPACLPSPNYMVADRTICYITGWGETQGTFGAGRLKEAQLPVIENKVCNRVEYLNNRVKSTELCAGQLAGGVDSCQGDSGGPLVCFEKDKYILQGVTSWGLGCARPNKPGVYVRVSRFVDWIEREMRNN
# Sequence of Urokinase-type plasminogen activator (Mus musculus, UniProt P06869) (P06869 21-178 limits assumed): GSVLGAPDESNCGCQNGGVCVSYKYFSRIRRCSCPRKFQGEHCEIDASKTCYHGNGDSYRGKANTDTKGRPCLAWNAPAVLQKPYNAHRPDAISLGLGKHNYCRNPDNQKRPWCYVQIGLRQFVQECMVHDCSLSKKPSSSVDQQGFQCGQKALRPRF
# Sequence of Urokinase-type plasminogen activator (Mus musculus, UniProt P06869) (P06869 180-433 limits assumed): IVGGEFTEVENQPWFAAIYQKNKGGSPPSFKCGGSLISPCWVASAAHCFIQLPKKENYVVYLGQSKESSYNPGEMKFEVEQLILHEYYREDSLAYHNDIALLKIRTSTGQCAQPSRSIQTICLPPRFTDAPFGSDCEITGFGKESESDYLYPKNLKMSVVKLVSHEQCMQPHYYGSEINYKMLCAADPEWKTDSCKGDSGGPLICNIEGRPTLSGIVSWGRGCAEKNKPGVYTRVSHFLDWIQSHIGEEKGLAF
# Sequence of Tissue-type plasminogen activator (P00750 whole entry): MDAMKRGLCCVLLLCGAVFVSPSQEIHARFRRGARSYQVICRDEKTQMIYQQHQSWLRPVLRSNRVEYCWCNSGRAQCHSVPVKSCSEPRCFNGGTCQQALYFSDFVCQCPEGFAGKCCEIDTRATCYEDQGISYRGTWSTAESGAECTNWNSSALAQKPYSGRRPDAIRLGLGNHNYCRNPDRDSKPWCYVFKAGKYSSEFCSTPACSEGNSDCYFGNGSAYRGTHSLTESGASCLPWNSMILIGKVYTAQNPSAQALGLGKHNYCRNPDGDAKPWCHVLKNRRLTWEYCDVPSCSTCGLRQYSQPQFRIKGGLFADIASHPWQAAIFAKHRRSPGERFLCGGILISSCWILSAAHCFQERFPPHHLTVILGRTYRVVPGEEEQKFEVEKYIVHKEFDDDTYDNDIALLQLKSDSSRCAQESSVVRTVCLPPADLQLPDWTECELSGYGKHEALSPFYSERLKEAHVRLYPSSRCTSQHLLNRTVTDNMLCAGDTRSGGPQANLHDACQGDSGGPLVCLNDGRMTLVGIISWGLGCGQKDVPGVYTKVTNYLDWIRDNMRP
# Sequence of Plasminogen (Homo sapiens, UniProt P00747) (P00747 97-580 limits assumed): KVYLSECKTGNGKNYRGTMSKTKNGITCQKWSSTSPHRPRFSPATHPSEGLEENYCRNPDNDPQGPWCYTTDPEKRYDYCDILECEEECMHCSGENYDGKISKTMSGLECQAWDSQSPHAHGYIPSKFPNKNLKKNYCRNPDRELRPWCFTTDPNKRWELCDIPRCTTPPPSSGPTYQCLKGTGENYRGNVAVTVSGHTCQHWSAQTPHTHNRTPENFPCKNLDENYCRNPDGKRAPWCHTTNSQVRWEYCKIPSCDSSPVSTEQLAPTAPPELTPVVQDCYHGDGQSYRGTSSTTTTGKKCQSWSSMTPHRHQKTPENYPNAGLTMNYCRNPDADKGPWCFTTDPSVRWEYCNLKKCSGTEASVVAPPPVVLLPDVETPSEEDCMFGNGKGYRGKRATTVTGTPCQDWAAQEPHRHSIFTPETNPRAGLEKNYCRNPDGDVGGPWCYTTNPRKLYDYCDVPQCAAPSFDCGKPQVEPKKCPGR
# Sequence of Plasminogen (Homo sapiens, UniProt P00747) (P00747 581-810 limits assumed): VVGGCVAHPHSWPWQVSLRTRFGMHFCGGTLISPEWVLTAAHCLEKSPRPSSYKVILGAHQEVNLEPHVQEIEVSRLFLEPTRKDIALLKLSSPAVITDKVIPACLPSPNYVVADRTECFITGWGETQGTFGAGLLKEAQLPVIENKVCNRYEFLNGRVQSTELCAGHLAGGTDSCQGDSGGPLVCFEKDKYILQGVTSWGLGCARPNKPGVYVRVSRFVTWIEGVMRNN
smiles,measurement,setting,value
COC(=O)NC(Cc1ccc(NC(=N)N)cc1)P(=O)(Oc1ccc(NC(C)=O)cc1)Oc1ccc(NC(C)=O)cc1 (stereo unspecified),Activity,Rattus norvegicus [1],2%
same,solubility at 2 h,[2],> 200 µM
same,Activity,[3],18%
same,Kapp,[4],1e+06 M⁻¹ s⁻¹
same,Activity,[5],6%
same,Activity,Rattus norvegicus [6],2%
same,Activity,[7],42%
same,Activity,Rattus norvegicus [8],3%
same,Activity,Rattus norvegicus [9],33%
same,IC50,[10],8 nM
same,IC50,Plasminogen [11],2800 nM
same,IC50,Coagulation factor X,30000 nM
same,IC50,Prothrombin [12],1130 nM
same,Activity,Rattus norvegicus [13],18%
same,logD,[14],-0.08
same,IC50,Plasminogen [15],4800 nM
same,Activity,[16],17%
same,remaining at 3 h,[17],81%
same,Activity,[18],73%
same,Activity,[19],70%
same,half-life,[20],3 h
same,Activity,Rattus norvegicus [21],10%
same,IC50,Plasminogen [22],2200 nM
same,IC50,[23],6100 nM
same,half-life,[24],> 336 h
same,Activity,Rattus norvegicus [25],3%
same,IC50,Prothrombin [26],45000 nM
same,half-life,[27],35 h
same,Activity,Rattus norvegicus [28],8%
same,half-life,[29],64 h
same,IC50,[30],24.5 nM
